Screens from PubChem.
CSC inhib: cancer stem cell inhibition | cancer stem cell-like cells viability, luminescence | inhibition, % at 7.5 µM | 300,000 compounds, 1.1% hits | AID 2717; in the data active = inhibition above about 75%; inconclusive = no clear call, values can overlap the other calls; tested in HMLE shEcad cells
Beta cell apopt: blocks beta cell apoptosis; INS-1E cytokine-induced death, ATP luminescence, 48 h; percent of positive-control rescue, neutral wells zero; protection from apoptosis, % (no concentration beside the values); 300,000 compounds, 0.8% hits; AID 435005;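 active = Every replicate reaches about 75%, or at least half do and their mean reaches it too, limit read from the data; inconclusive = At least half of replicates reach the limit but their mean does not; inactive = Under half of replicates reach the limit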;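 also: 0% = cytokine-treated negative control wells and 100% = positive control rescue; higher means more ATP so stronger rescue from cytokine killing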
T cruzi repl: T. cruzi replication inhibition; T. cruzi beta-gal in NIH3T3, luminescence, 90 h; inhibition, % (no concentration beside the values); 300,000 compounds, 1.4% hits; AID 1885;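 active = mean inhibition across valid replicates above about 55%, limit read from the data; inconclusive = mean below that limit but half or more replicates reach it; inactive = mean below it, under half of replicates reach it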;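 also: signal also drops with host cell toxicity which is not excluded here; 0% = plate median of DMSO wells and 100% = zero luminescence signal; higher percent means less beta-gal luminescence so fewer parasites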
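Material: NIH/3T3 host cells with β-galactosidase reporter T. cruzi; Input: 5,000 host fibroblasts per well; Medium: DMEM, 2% fetal bovine serum; Compound: 50 nL DMSO compound solution per well; Schedule: 3 h host attachment, then at least 90 h co-culture; Detection: luminescent β-galactosidase signal after 60 min lysis.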
Mdm2-MdmX inh: disrupts the human Mdm2-MdmX interaction. O15151+Q00987. SaOS-2 split-luciferase Mdm2/MdmX complementation, luminescence. inhibition, % at 8 µM. 330,000 compounds, 3% hits. AID 485346;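 active = inhibition of at least 50% at 8 µM in the primary screen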
Target sequence (O15151 whole entry, looked up): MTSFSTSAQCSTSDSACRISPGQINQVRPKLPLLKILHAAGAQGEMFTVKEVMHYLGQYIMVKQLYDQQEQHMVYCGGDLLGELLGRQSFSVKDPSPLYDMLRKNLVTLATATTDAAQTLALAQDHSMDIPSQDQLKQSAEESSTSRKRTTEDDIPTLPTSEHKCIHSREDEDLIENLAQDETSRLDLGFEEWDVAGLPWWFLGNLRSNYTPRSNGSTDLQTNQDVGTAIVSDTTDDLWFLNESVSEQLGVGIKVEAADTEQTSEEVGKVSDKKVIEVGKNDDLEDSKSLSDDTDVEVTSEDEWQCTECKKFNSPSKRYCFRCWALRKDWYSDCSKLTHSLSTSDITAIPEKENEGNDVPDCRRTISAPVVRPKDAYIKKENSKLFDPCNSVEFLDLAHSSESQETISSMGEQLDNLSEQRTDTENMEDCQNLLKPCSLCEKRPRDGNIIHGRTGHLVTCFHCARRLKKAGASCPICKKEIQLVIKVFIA
Target sequence (Q00987 whole entry, looked up): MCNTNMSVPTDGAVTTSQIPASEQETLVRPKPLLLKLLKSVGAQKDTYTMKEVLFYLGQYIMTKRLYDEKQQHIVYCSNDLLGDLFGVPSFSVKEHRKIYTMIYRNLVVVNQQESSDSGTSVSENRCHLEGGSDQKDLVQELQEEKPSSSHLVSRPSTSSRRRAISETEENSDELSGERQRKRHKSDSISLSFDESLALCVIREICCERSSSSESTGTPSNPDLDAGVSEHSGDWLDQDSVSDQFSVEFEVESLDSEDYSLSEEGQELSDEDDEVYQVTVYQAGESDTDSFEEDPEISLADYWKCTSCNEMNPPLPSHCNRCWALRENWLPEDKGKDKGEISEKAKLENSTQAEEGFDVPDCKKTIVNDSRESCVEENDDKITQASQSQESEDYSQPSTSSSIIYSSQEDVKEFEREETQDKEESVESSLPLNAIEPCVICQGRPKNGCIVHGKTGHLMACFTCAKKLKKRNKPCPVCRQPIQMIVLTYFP
SKKanGAS inh: SKKanGAS growth inhibition | S. pyogenes SKKanGAS, kanamycin growth, BacTiter-Glo, 6 h | inhibition, % at 7.5 µM | 300,000 compounds, 1.3% hits | AID 1662;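 active = mean replicate score, as percent of positive control median, at least 50; inconclusive = mean below 50 but one replicate at or above 50; inactive = mean and every replicate below 50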;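 also: strain carries kanamycin resistance gene driven by streptokinase promoter and grows in 40 µg/ml kanamycin; loss of luminescence reflects streptokinase promoter inhibition or plain growth inhibition; 0% = median of DMSO wells and 100% = positive control at its reference dose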
Calb FLC: C. albicans growth modulation with fluconazole | C. albicans CaCi-2 (fluconazole-resistant clinical isolate) + fluconazole, Alamar Blue growth, 48 h | growth inhibition, % (no concentration beside the values) | 300,000 compounds, 0.57% hits;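 active = growth inhibition above about 58% in most replicates, limit read from the data, passing the limit was not always enough; inconclusive = exactly half the replicates above a set limit; inactive = most replicates below a set limit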;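 also: all wells also contain fluconazole at 8 µg/ml as a sub-toxic cotreatment; 0% = median of DMSO wells and 100% = median of geldanamycin control wells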
Mdm2 MdmX conf: human Mdm2/MdmX binding inhibition, confirmed | shares compounds with Mdm2-MdmX inh | luminescent assay | inhibition, % at 8 µM | 10,000 compounds, 55% hits; in the data active = inhibition above about 40%
Full FLuc ctr: full-length luciferase inhibition in Mdm2/MdmX counter-screen. shares compounds with Mdm2-MdmX inh. SaOS-2 full-length luciferase counterscreen, luminescence. inhibition, % at 8 µM. 6,200 compounds, 77% hits;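 active = mean inhibition at 8 µM reaching about 37%, which flags the compound as non-specific, limit read from the data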;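 also: p53-null SaOS-2 cells with luciferase driven by a doxycycline-inducible promoter; compound on cells about two nights before reading with doxycycline added after day one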
* = called active by the depositor; ? = inconclusive; . = not tested or not shown. Hits are enriched below; roughly 5.7% of the tested compounds scored in any of these assays.

SMILES | CSC inhib | Beta cell apopt | T cruzi repl | Mdm2-MdmX inh | SKKanGAS inh | Calb FLC | Mdm2 MdmX conf | Full FLuc ctr
Cn1c(=O)c2[nH]c(N3CCN(c4ccccc4)CC3)nc2n(C)c1=O | 13 | -4 | -11 | 67* | 9 | -5 | 39 | 67*
Cc1cc2cc(C#N)c(N3CCN(S(C)(=O)=O)CC3)nc2cc1C | -2 | -3 | 8 | 4 | -4 | -20 | . | .
COc1cc(CNc2ccccc2Oc2cc(=O)n(C)c(=O)n2C)cc(OC)c1OC | 5 | 0 | -8 | 6 | -6 | -7 | . | .
Cc1ccc(C)c(OCc2cc(C(=O)NC3CCN(Cc4ccccc4)CC3)no2)c1 | 12 | 14 | 27 | 53* | 0 | 7 | 16 | .
Clc1cc2c(nn1)Nc1ccccc1S2 | -4 | -3 | -22 | 24 | -1 | -1 | . | .
O=C(COC(=O)/C=C/c1ccccc1)NC1CCCCCC1 | . | . | . | 12 | . | . | . | .
CC(C)(C)c1cc(NS(=O)(=O)c2cccs2)no1 | 71 | -11 | -9 | -3 | -1 | 4 | . | .
CC(OC(=O)/C=C/c1ccc2ccccc2n1)C(=O)N(C)c1ccccc1 (stereo not drawn) | . | 2 | . | 65* | . | . | 35 | 56*
COc1cc2c(cc1NC(=O)CN1C(=O)NC3(CCc4ccccc43)C1=O)oc1ccccc12 (stereo not drawn) | 66 | 9 | 33 | 69* | 43 | 27 | 13 | .
CCCCCCOC(=O)C(C#N)c1nc2ccccc2nc1N1CCN(CC)CC1 (stereo not drawn) | 25 | 5 | ? | 60* | 6 | 26 | 32 | 70*
Cc1ccc(C)c2sc(N3CCN(C(=O)c4ccc([N+](=O)[O-])o4)CC3)nc12 | 24 | 19 | 51 | 90* | 65* | -10 | 51* | 55*
O=C(Nc1ccc(Cl)cc1)c1nc[nH]c1C(=O)NCCCCNC(=O)c1[nH]cnc1C(=O)Nc1ccc(Cl)cc1 | 68 | 7 | . | 99* | . | . | 73* | 69*
O=C1C(Nc2ccccc2)=C(NS(=O)(=O)c2ccccc2)C(=O)c2ccccc21 | 19 | 2 | -4 | -14 | 20 | 1 | . | .
COc1ccc(-n2nnnc2-c2ccc(S(C)(=O)=O)cc2Cl)cc1 | -15 | 2 | -15 | 15 | 7 | 16 | . | .
CCCC(=O)Nc1ccc(-c2csc(N/N=C\c3ccncc3)n2)cc1 | 13 | 4 | 13 | 65* | 7 | -7 | 7 | .
CC(C)(C)c1ccc(/C=N/NC(=O)Cc2c[nH]c3ccccc23)cc1 | 72 | -2 | 34 | 55* | 9 | 3 | -32 | .
COc1cc(N(C(=O)Cc2cccs2)C(C(=O)NC2CCCCC2)c2ccc(C)cc2)ccc1-n1cnnn1 (stereo not drawn) | 0 | 16 | 10 | 84* | 28 | 9 | 19 | .
CCC1Oc2ccccc2N(CC(=O)NCCCN2CCN(c3ccc(OC)cc3)CC2)C1=O (stereo not drawn) | -7 | 2 | 4 | 5 | -2 | -20 | . | .
CC1(C)CC(=O)C2=C(C1)N=C1c3ccccc3C(=O)C1C2c1ccc(Cl)cc1 (stereo not drawn) | 27 | 1 | 53 | 56* | 50* | 65 | 14 | .
COc1ccc(NS(=O)(=O)c2cc(NC(=O)c3ccccc3)ccc2N2CCOCC2)cc1 | 29 | 10 | . | 60* | . | . | 32 | .
Cc1cc(C)c2ccc(/C=N/O)nc2c1O | 21 | 0 | -6 | 42 | 35 | 6 | . | .
Cc1nc2c3cc(F)ccc3n(Cc3ccccc3)c2s1 | 118* | 100* | -40 | 53* | 9 | -12 | 55* | 69*
O=C(CSc1ccc2c(c1)OCCO2)N1CCN(c2ccccc2)CC1 | 3 | -1 | . | 30 | . | . | . | .
O=C1CN(C(=O)CNCc2cccc(Cl)c2)c2ccccc2N1 | -18 | -6 | -4 | -12 | -7 | 5 | . | .
CC(NC(=O)CCN1C(=O)c2ccccc2C1=O)c1ccc2c(c1)CCCC2 (stereo not drawn) | -6 | -2 | -3 | 13 | -16 | 2 | . | .
SMILES | CSC inhib | Beta cell apopt | T cruzi repl | Mdm2-MdmX inh | SKKanGAS inh | Calb FLC | Mdm2 MdmX conf | Full FLuc ctr
COc1ccc(OC)c(NC(=O)C2=C(C)NC(=O)NC2c2cccs2)c1 (stereo not drawn) | -5 | -9 | . | 5 | . | -10 | . | .
Cc1cc(C)c(S(=O)(=O)NCC(=O)NCc2ccccn2)c(C)c1 | -16 | -7 | 4 | 6 | -2 | 7 | . | .
COc1ccccc1CCN=C(N)NS(=O)(=O)c1ccccc1F | 9 | 5 | -9 | 23 | -8 | -3 | . | .
CCOC(=O)c1c(NC(=O)COc2ccccc2F)sc2c1CC(C)(C)NC2(C)C | 45 | . | 47 | 84* | -4 | 8 | 72* | 63*
O=C(Nc1ccc2c(c1)CN(Cc1ccc(CO)o1)CC2)c1ccc(C(F)(F)F)cc1 | 6 | 5 | 21 | 26 | 20 | 48 | . | .
O=C(N/N=C(\Cc1ncc[nH]1)c1ccccc1)c1ccccc1 | 20 | 46 | 74* | 76* | 9 | ? | 53* | 25
O=[N+]([O-])C(=C1SCCS1)C(=C(Cl)Cl)N1CCCCC1 | 4 | -3 | 9 | 6 | 7 | -39 | . | .
C/C(=N\NC(=S)NCCc1ccccc1)c1ccc(O)cc1O | . | 18 | 25 | -3 | -8 | -4 | . | .
CC(/C=N/NC(=O)c1cccc([N+](=O)[O-])c1)=C\c1ccccc1 | . | 0 | -8 | 74* | -1 | -4 | -30 | .
Cc1cc(-c2nnc3sc(C4CCCCC4)nn23)n[nH]1 | . | 4 | 6 | -2 | -7 | 30 | . | .
c1ccc2c(c1)oc1c(N3CCOCC3)ncnc12 | -3 | -1 | -14 | 12 | -2 | 0 | . | .
O=C(Cc1ccc(-c2ccccc2)cc1)Nc1ccccn1 | 68 | 8 | 10 | 69* | 10 | -10 | 55* | 62*
COc1ccccc1OCC(=O)NCCS(=O)(=O)N1CCN(c2ccc(F)cc2)CC1 | -1 | -1 | 0 | -18 | 5 | 1 | . | .
COc1c(Br)cc(/C=N/n2c(-c3ccccc3)n[nH]c2=S)c(O)c1Br | -6 | 5 | -2 | 13 | 10 | -14 | . | .
CCNc1nc(NC(C)(C)C)nc(N2CCCCC2)n1 | 23 | 41 | 49 | 51* | 30 | 42 | 19 | .
Cc1ccc(Nc2nc(N/N=C\c3ccc4c(c3)OCO4)nc(N3CCOCC3)n2)cc1 | 54 | 2 | 58* | 65* | ? | 52 | 57* | 78*
COc1ccc(/C=C/C(=O)O)cc1S(=O)(=O)NCc1cccnc1 | -15 | . | -4 | 7 | -1 | 4 | . | .
